From ChEMBL document CHEMBL3580607, “Anti-parasitic Guanidine and Pyrimidine Alkaloids from the Marine Sponge Monanchora arbuscula” (J Nat Prod, 2015)
pIC50: −log10 of the molar value. ≈ marks a conversion by molar mass, not a printed value. Calls of active or inactive are those of the source. No cut-off for these calls is given here.

Experiments:
A549 = assay: Cytotoxicity against human A549 cells; assay type: functional, cell-based
Trypanosoma cruzi [1] = assay: Potency index, ratio of benznidazole IC50 to compound IC50 for trypomastigote stage of Trypanosoma cruzi Y; assay type: functional
Trypanosoma cruzi [2] = assay: Antitrypanosomal activity against trypomastigote stage of Trypanosoma cruzi Y assessed as inhibition of cell viability after 24 hrs by MTT assay; assay type: functional, organism-based
Procedure, shortened: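 T. cruzi Y-strain trypomastigotes incubated with alkaloids for 24 h; viability by MTT. Benznidazole as standard drug control. IC50 from sigmoidal dose–response curves, mean and standard deviation of replicates from at least two independent assays, 95% CI.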

LLC-MK2 = assay: Cytotoxicity against rhesus monkey LLC-MK2 cells assessed as inhibition of cell viability after 48 hrs by MTT assay; assay type: cell-based; details: Macaca mulatta, LLC-MK2, 48 h
Procedure, shortened: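 LLC-MK2 rhesus monkey kidney cells seeded at 4 × 10^4 per well, exposed to alkaloids at up to 200 μM for 48 h; viability by MTT. IC50 from sigmoidal dose–response fits with 95% CI, replicates from at least two independent assays.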

Leishmania infantum [3] = assay: Antileishmanial activity against intracellular amastigote stage of Leishmania infantum MHOM/BR/1972/LD infected in BALB/c mouse peritoneal macrophages assessed as reduction of parasite burden after 120 hrs by Giemsa staining assay; assay type: functional, organism-based
Procedure, shortened: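 Peritoneal macrophages from BALB/c mice (collected in RPMI-1640 with 10% FBS, 37 °C, 5% CO2) infected with L. infantum amastigotes from spleens of infected hamsters, at a 1:10 macrophage:amastigote ratio. Compound exposure for 120 h, then Giemsa staining; infected macrophages counted out of 500 cells. Miltefosine as standard drug control.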

Leishmania infantum [4] = assay: Antileishmanial activity against promastigote stage of Leishmania infantum MHOM/BR/1972/LD assessed as reduction of cell viability after 48 hrs by MTT assay; assay type: functional, organism-based
Procedure, shortened: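 L. infantum promastigotes exposed to alkaloids dissolved in DMSO, diluted in M-199 medium, highest concentration 156 μM, with internal controls; viability read by MTT after 48 h incubation. IC50 from sigmoidal dose–response curves, mean and standard deviation of replicates from at least two independent assays, with 95% CI.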

HeLa = assay: Cytotoxicity against human HeLa cells; assay type: functional, cell-based
MCF7 = assay: Cytotoxicity against human MCF7 cells; assay type: functional, cell-based
[5] = Cytotoxicity against human MCF10A cells; assay type: cell-based; details: mcf-10a
Leishmania donovani [6] = assay: Antileishmanial activity against promastigote stage Leishmania donovani assessed as growth inhibition after 72 hrs by Alamar blue assay; assay type: functional, organism-based
[7] = test system: Trypanosoma brucei brucei; assay: Antitrypanosomal activity against Trypanosoma brucei brucei GUTat 3.1 after 72 hrs by Alamar blue assay; assay type: functional, organism-based; details: GUTat 3.1, 72 h
Leishmania infantum [8] = assay: Leishmanicidal activity against promastigote stage of Leishmania infantum MHOM/BR/1972/LD assessed as reduction of mitochondrial membrane potential at 2 uM measured after 60 mins by MitoTracker Red CM-H2XROS dye-based fluorimetric microplate reader analysis relative to control; assay type: functional; parameters: scale not given: the % may be the effect or the level left
Procedure, shortened: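 L. infantum promastigotes at 2 × 10^6/well exposed to 2 μM compound for 60 min, then MitoTracker Red CM-H2XROS (500 nM) added; fluorescence at excitation 540 nm / emission 595 nm. Controls: DMSO, compound alone, untreated parasites, medium without cells.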

[9] = Selectivity index, ratio of IC50 for rhesus monkey LLC-MK2 cells to IC50 for trypomastigote stage of Trypanosoma cruzi Y; assay type: toxicity, cell-based; details: read-out: Ratio IC50
Procedure, shortened: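 The ratio divides the LLC-MK2 IC50 by the T. cruzi trypomastigote IC50. LLC-MK2 cells were seeded at 4 × 10^4/well, given compound up to 200 μM for 48 h, and read by MTT. Y-strain trypomastigotes were exposed for 24 h, with MTT read-out. IC50s come from sigmoidal dose–response fits (95% CI), using replicates from at least two independent assays.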

Leishmania infantum [10] = assay: Antileishmanial activity against promastigote stage of Leishmania infantum MHOM/BR/1972/LD assessed as increase in membrane permeability at 2 uM measured at 60 mins by SYTOX green staining-based fluorimetric microplate reader analysis
Leishmania donovani [11] = assay: Antileishmanial activity against Leishmania donovani; assay type: functional, organism-based
Leishmania infantum [12] = assay: Leishmanicidal activity against promastigote stage of Leishmania infantum MHOM/BR/1972/LD assessed as increase in reactive oxygen species production at 2 uM measured after 60 mins by H2DCf-DA probe-based fluorimetric microplate reader analysis relative to control; assay type: functional
Procedure, shortened: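 Promastigotes (2 × 10^6/well) given 2 μM compound for 60 min, then H2DCf-DA (5 μM) for 15 min; fluorescence at 485/520 nm. Oligomycin (20 μM) as positive control; data normalized with oligomycin-treated parasites as 100% and untreated as 0%.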

Row | SMILES | pIC50 (Trypanosoma cruzi [2]) | Ratio IC50 (Trypanosoma cruzi [1]) | pIC50 (LLC-MK2) | Activity (Leishmania infantum [3]) | pIC50 (Leishmania infantum [4]) | IC50 (Leishmania donovani [6]) [µg/mL] | further results
1 | CCCCCCCCCc1cc2n(c(=N)n1)CCC2 | 5.10 | 54 | 4.59 | inactive | 5.70 |  | Activity (A549): inactive; Activity (HeLa): inactive; Activity (MCF7): inactive; Activity [5]: Non-toxic
2 | CCC1C=CCC[C@@]2(C[C@@H]3CC[C@@H]4[C@H](C(=O)OCCCCCCCCCCCCCCCC(=O)N(CCCN)C[C@@H](O)CCN)[C@]5(CCC[C@@H](C)O5)NC(=N2)N34)O1 (stereo partly specified) |  |  |  |  |  | 6.8 (≈ 8.49 µM) | 
3 | CCCCCCCCCCCCCCCCOP(=O)([O-])OCC[N+](C)(C)C [MILTEFOSINE] |  |  | 3.91 |  | 4.80 |  | 
4 | CCCCC[C@@H]1C[C@H]2CC[C@H]3C[C@@H](CCCCC)NC(=[N+]23)N1.O=C([O-])C(F)(F)F |  |  |  |  |  |  | IC50 [7]: 0.24 µg/mL
5 | O=C(Cn1ccnc1[N+](=O)[O-])NCc1ccccc1 [BENZNIDAZOLE] | 3.36 |  | 3.32 |  |  |  | 
6 | CC/C=C/CCC[C@@H]1C[C@@H]2CC[C@@H]3C[C@@H](CCCCCCC)NC(=[N+]32)N1.O=C([O-])C(F)(F)F |  |  |  |  |  |  | IC50 [7]: 0.24 µg/mL
7 | CCCC[C@H]1c2nc(=N)[nH]c3c2[C@H](CC3)C[C@@H]1C |  |  |  |  |  |  | IC50 (Leishmania donovani [11]): 17 µg/mL (≈ 69.3 µM)
8 | CCCCCCC[C@@H]1C[C@@H]2CCC3=C(C(=O)OCCCCCCC[C@@H]4C[C@@H]5CC[C@@H]6C[C@H](C)NC(=N4)N65)C(C)N=C(N1)N32 (stereo partly specified) |  |  |  |  |  | 8.5 (≈ 14.3 µM) | 
9 | CCCCCCC[C@H]1C[C@H]2CCC3=C(C(=O)OCCCCNC(=N)N)C(CCCCC)N=C(N1)N32 (stereo partly specified) |  |  |  |  |  | 5.5 (≈ 11.3 µM) | 

The next lines start with results.

Row | pIC50 (Trypanosoma cruzi [2]) | SMILES | Ratio IC50 (Trypanosoma cruzi [1]) | pIC50 (LLC-MK2) | Activity (Leishmania infantum [3]) | pIC50 (Leishmania infantum [4]) | IC50 (Leishmania donovani [6]) [µg/mL] | further results
10 | 5.70 | CCCCCCCCC[C@@H]1C[C@@H]2CC[C@H]3[C@@H](C(=O)OC(C)CCCCCCC[C@@H]4C[C@@H]5CC[C@@H]6C[C@H](C)NC(=N4)N65)[C@@H](C)N=C(N1)N23 (stereo partly specified) [BATZELLADINE L] | 54 | 4.66 | inactive | 5.70 | 1.9 (≈ 2.91 µM) | Activity (Leishmania infantum [8]): 35%; selectivity ratio [9]: 7; Activity (Leishmania infantum [10]): 43%
11 | 5.15 | CCCCCCCC[C@@H]1C[C@@H]2CC[C@H]3[C@@H](C(=O)OC(C)CCCCCCC[C@@H]4C[C@@H]5CC[C@@H]6C[C@H](C)NC(=N4)N65)[C@@H](C)N=C(N1)N23 (stereo partly specified) [NORBATZELLADINE L] | 54 | 4.07 | inactive | 5.70 |  | Activity (Leishmania infantum [12]): 65%; Activity (Leishmania infantum [8]): 30%; selectivity ratio [9]: 12; Activity (Leishmania infantum [10]): 82%
12 | 5.30 | CCCCCCC[C@@H]1C[C@@H]2CC[C@H]3[C@@H](C(=O)O[C@H](C)CCCCCCC[C@@H]4C[C@@H]5CC[C@@H]6C[C@H](C)N=C(N4)N65)[C@@H](C)N=C(N1)N23 | 54 | 5.00 | inactive | 5.40 |  | 
13 | 4.19 | CCCCCCCCC[C@@H]1C[C@@H]2CC[C@H]3[C@@H](C(=O)OCCCCNC(=N)N)[C@@H](C)N=C(N1)N23 |  | 3.89 | inactive | 5.70 |  | 
